Experimental data: ChEMBL document CHEMBL3992547, “Antimicrobial activity of rhodanine-3-acetic acid derivatives” (Bioorg Med Chem, 2017)
In brackets after ≈: the same amount, converted by molar mass. Activity calls are given as the source filed them. The calls are words filed in the database; no cut-off is given here.

Legend:
[1] = tested on: Mycobacterium tuberculosis; experiment: Antimycobacterial activity against Mycobacterium tuberculosis H37Rv 331/88 measured after 14 days by micromethod; format: functional; details: H37Rv 331/88, 336 h
[2] = tested on: Mycobacterium tuberculosis; experiment: Antimycobacterial activity against Mycobacterium tuberculosis H37Rv 331/88 measured after 21 days by micromethod; format: functional; details: H37Rv 331/88, 504 h
[3] = tested on: Mycobacterium avium; experiment: Antimycobacterial activity against Mycobacterium avium 330/88 measured after 14 days by micromethod; format: functional; details: 330/88, 336 h
[4] = tested on: Mycobacterium avium; experiment: Antimycobacterial activity against Mycobacterium avium 330/88 measured after 21 days by micromethod; format: functional; details: 330/88, 504 h
[5] = tested on: Mycobacterium kansasii; experiment: Antimycobacterial activity against Mycobacterium kansasii isolate 235/80 after 7 days by micromethod; format: functional; details: isolate 235/80, 168 h
[6] = tested on: Mycobacterium kansasii; experiment: Antimycobacterial activity against Mycobacterium kansasii isolate 235/80 after 14 days by micromethod; format: functional; details: isolate 235/80, 336 h
[7] = tested on: Mycobacterium kansasii; experiment: Antimycobacterial activity against Mycobacterium kansasii isolate 235/80 after 21 days by micromethod; format: functional; details: isolate 235/80, 504 h
[8] = tested on: Mycobacterium kansasii; experiment: Antimycobacterial activity against Mycobacterium kansasii isolate 6509/96 after 7 days by micromethod; format: functional; details: isolate 6509/96, 168 h
[9] = tested on: Mycobacterium kansasii; experiment: Antimycobacterial activity against Mycobacterium kansasii isolate 6509/96 after 14 days by micromethod; format: functional; details: isolate 6509/96, 336 h
[10] = tested on: Mycobacterium kansasii; experiment: Antimycobacterial activity against Mycobacterium kansasii isolate 6509/96 after 21 days by micromethod; format: functional; details: isolate 6509/96, 504 h
[11] = Solubility of the compound in Sula's semisynthetic medium up to 1 mM; format: physicochemical
[12] = tested on: Staphylococcus aureus; experiment: Antibacterial activity against Staphylococcus aureus CCM 4516/08 incubated for 24 hrs under dark condition by microdilution broth assay; format: functional; details: CCM 4516/08, 24 h
Outline: (§1)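 Broth microdilution per M07-A07, modified, in Mueller-Hinton broth adjusted to pH 7.4 (±0.2). Inoculum is prepared in sterile water to McFarland 0.5 (1.5 × 10⁸ CFU/mL). Plates are incubated in the dark at 35 °C in humid air. MIC is read after 24 and 48 h as at least 95% growth reduction versus control (IC₉₅).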

[13] = tested on: Staphylococcus aureus; experiment: Antibacterial activity against Staphylococcus aureus CCM 4516/08 incubated for 48 hrs under dark condition by microdilution broth assay; format: functional; details: CCM 4516/08, 48 h; outline: as §1
[14] = tested on: Staphylococcus aureus; experiment: Antibacterial activity against methicillin-resistant Staphylococcus aureus H 5996/08 incubated for 24 hrs under dark condition by microdilution broth assay; format: functional; details: H 5996/08, 24 h
Outline: (§2)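 Microdilution broth method modified per M07-A07, in Mueller-Hinton broth adjusted to pH 7.4 (±0.2). Inoculum made in sterile water to 0.5 McFarland (1.5 × 10⁸ CFU/mL). Plates incubated in the dark at 35 °C in a humid atmosphere, with reads at 24 and 48 h. MIC taken as at least 95% growth reduction (IC₉₅) versus control.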

[15] = tested on: Staphylococcus aureus; experiment: Antibacterial activity against methicillin-resistant Staphylococcus aureus H 5996/08 incubated for 48 hrs under dark condition by microdilution broth assay; format: functional; details: H 5996/08, 48 h; outline: as §2
[16] = tested on: Staphylococcus epidermidis; experiment: Antibacterial activity against Staphylococcus epidermidis H 6966/08 incubated for 24 hrs under dark condition by microdilution broth assay; format: functional; details: H 6966/08, 24 h; outline: as §1
[17] = tested on: Staphylococcus epidermidis; experiment: Antibacterial activity against Staphylococcus epidermidis H 6966/08 incubated for 48 hrs under dark condition by microdilution broth assay; format: functional; details: H 6966/08, 48 h; outline: as §1
[18] = tested on: Escherichia coli; experiment: Antibacterial activity against Escherichia coli CCM 4517 incubated for 24 hrs under dark condition by microdilution broth assay; format: functional; details: CCM 4517, 24 h; outline: as §1
[19] = tested on: Escherichia coli; experiment: Antibacterial activity against Escherichia coli CCM 4517 incubated for 48 hrs under dark condition by microdilution broth assay; format: functional; details: CCM 4517, 48 h; outline: as §1
[20] = tested on: Klebsiella pneumoniae; experiment: Antibacterial activity against Klebsiella pneumoniae D 11750/08 up to 500 uM incubated for 24 to 48 hrs under dark condition by microdilution broth assay; format: functional; outline: as §1
[21] = tested on: Klebsiella pneumoniae; experiment: Antibacterial activity against ESBL positive Klebsiella pneumoniae J 14368/08 up to 500 uM incubated for 24 to 48 hrs under dark condition by microdilution broth assay; format: functional; outline: as §1
[22] = tested on: Pseudomonas aeruginosa; experiment: Antibacterial activity against Pseudomonas aeruginosa CCM 1961 up to 500 uM incubated for 24 to 48 hrs under dark condition by microdilution broth assay; format: functional; outline: as §1
[23] = tested on: Candida albicans; experiment: Antifungal activity against Candida albicans ATCC 44859 after 24 hrs by microdilution broth assay; format: functional; details: ATCC 44859, 24 h
Outline: (§3)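 Broth microdilution per CLSI M27-A3 and M38-A2 in RPMI 1640 with glutamine, buffered to pH 7.0 with MOPS. Compounds are diluted in DMSO. Final inoculum is 5 × 10³ CFU/mL for yeasts and 0.5–5 × 10⁴ CFU/mL for moulds. Plates are incubated in the dark at 35 °C in humid air and read visually and/or at 540 nm after 24 and 48 h. MIC is ≥80% growth reduction (IC₈₀) for yeasts and ≥50% (IC₅₀) for filamentous fungi.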

[24] = tested on: Candida albicans; experiment: Antifungal activity against Candida albicans ATCC 44859 after 48 hrs by microdilution broth assay; format: functional; details: ATCC 44859, 48 h; outline: as §3
[25] = tested on: Candida tropicalis; experiment: Antifungal activity against Candida tropicalis 156 after 24 hrs by microdilution broth assay; format: functional; details: Candida tropicalis, 156, 24 h; outline: as §3
[26] = tested on: Candida tropicalis; experiment: Antifungal activity against Candida tropicalis 156 after 48 hrs by microdilution broth assay; format: functional; details: Candida tropicalis, 156, 48 h; outline: as §3
[27] = tested on: Nakaseomyces glabratus; experiment: Antifungal activity against Candida glabrata 20/I after 24 hrs by microdilution broth assay; format: functional; outline: as §3
[28] = tested on: Nakaseomyces glabratus; experiment: Antifungal activity against Candida glabrata 20/I after 48 hrs by microdilution broth assay; format: functional; outline: as §3
[29] = tested on: Trichosporon asahii; experiment: Antifungal activity against Trichosporon asahii 1188 after 24 hrs by microdilution broth assay; format: functional; details: Trichosporon asahii, 1188, 24 h; outline: as §3
[30] = tested on: Trichosporon asahii; experiment: Antifungal activity against Trichosporon asahii 1188 after 48 hrs by microdilution broth assay; format: functional; details: Trichosporon asahii, 1188, 48 h; outline: as §3
[31] = tested on: Aspergillus fumigatus; experiment: Antifungal activity against Aspergillus fumigatus 231 after 24 hrs by microdilution broth assay; format: functional; details: Aspergillus fumigatus, 231, 24 h; outline: as §3
[32] = tested on: Aspergillus fumigatus; experiment: Antifungal activity against Aspergillus fumigatus 231 after 48 hrs by microdilution broth assay; format: functional; details: Aspergillus fumigatus, 231, 48 h; outline: as §3
[33] = tested on: Trichophyton mentagrophytes; experiment: Antifungal activity against Trichophyton mentagrophytes 445 after 72 hrs by microdilution broth assay; format: functional; details: Trichophyton mentagrophytes, 445, 72 h
Outline: (§4)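 Broth microdilution per CLSI M38-A2 in RPMI 1640 with glutamine, buffered to pH 7.0 with MOPS, with DMSO as diluent. Final inoculum is 0.5–5 × 10⁴ CFU/mL. Plates are incubated in the dark at 35 °C in humid air and read visually and/or at 540 nm after 72 and 120 h. MIC is at least 50% growth reduction versus control.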

[34] = tested on: Trichophyton mentagrophytes; experiment: Antifungal activity against Trichophyton mentagrophytes 445 after 120 hrs by microdilution broth assay; format: functional; details: Trichophyton mentagrophytes, 445, 120 h; outline: as §4
[35] = tested on: Pichia kudriavzevii; experiment: Antifungal activity against Candida krusei E28 after 24 to 48 hrs hrs by microdilution broth assay; format: functional; outline: as §3
[36] = tested on: Lichtheimia corymbifera; experiment: Antifungal activity against Absidia corymbifera 272 after 24 to 48 hrs hrs by microdilution broth assay; format: functional; outline: as §3
[37] = tested on: Enterococcus; experiment: Antibacterial activity against Enterococcus sp. J 14365/08 incubated for 24 hrs under dark condition by microdilution broth assay; details: J 14365/08, 24 h
[38] = tested on: Enterococcus; experiment: Antibacterial activity against Enterococcus sp. J 14365/08 incubated for 48 hrs under dark condition by microdilution broth assay; details: J 14365/08, 48 h

Structure (SMILES) | MIC [1] | MIC [2] | MIC [3] | MIC [4] | MIC [5] | MIC [6] | MIC [7] | MIC [8] | MIC [9] | MIC [10] | solubility [11] | MIC95 [12] | MIC95 [13] | MIC95 [14] | MIC95 [15] | MIC95 [16] | MIC95 [17] | MIC95 [18] | MIC95 [19] | Activity [20] | further results
O=C(O)CN1C(=O)/C(=C/c2ccccc2O)SC1=S | 32 µM (≈ 9.45 µg/mL) | 32 µM (≈ 9.45 µg/mL) | 125 µM (≈ 36.9 µg/mL) | 125 µM (≈ 36.9 µg/mL) | 32 µM (≈ 9.45 µg/mL) | 62.5 µM (≈ 18.5 µg/mL) | 62.5 µM (≈ 18.5 µg/mL) | 32 µM (≈ 9.45 µg/mL) | 62.5 µM (≈ 18.5 µg/mL) | 62.5 µM (≈ 18.5 µg/mL) | Soluble | 62.5 µM (≈ 18.5 µg/mL) | 62.5 µM (≈ 18.5 µg/mL) | 62.5 µM (≈ 18.5 µg/mL) | 62.5 µM (≈ 18.5 µg/mL) | 125 µM (≈ 36.9 µg/mL) | 125 µM (≈ 36.9 µg/mL) | 500 µM (≈ 148 µg/mL) | > 500 µM | inactive | Activity [21]: inactive; Activity [22]: inactive; MIC80 [23]: 500 µM (≈ 148 µg/mL); MIC80 [24]: 500 µM (≈ 148 µg/mL); MIC80 [25]: > 500 µM; MIC80 [26]: > 500 µM; MIC80 [27]: > 500 µM; MIC80 [28]: > 500 µM; MIC80 [29]: > 500 µM; MIC80 [30]: > 500 µM; MIC50 [31]: > 500 µM; MIC50 [32]: > 500 µM; MIC50 [33]: 250 µM (≈ 73.8 µg/mL); MIC50 [34]: 250 µM (≈ 73.8 µg/mL); Activity [35]: inactive; Activity [36]: inactive; MIC95 [37]: 125 µM (≈ 36.9 µg/mL); MIC95 [38]: 125 µM (≈ 36.9 µg/mL)
O=C(CN1C(=O)/C(=C/c2cc(Br)ccc2O)SC1=S)Nc1ccc(Cl)cc1 | 32 µM (≈ 15.5 µg/mL) | 62.5 µM (≈ 30.2 µg/mL) | 500 µM (≈ 242 µg/mL) | 500 µM (≈ 242 µg/mL) | 500 µM (≈ 242 µg/mL) | > 500 µM | > 500 µM | 125 µM (≈ 60.5 µg/mL) | 250 µM (≈ 121 µg/mL) | 500 µM (≈ 242 µg/mL) | Soluble | 500 µM (≈ 242 µg/mL) | 500 µM (≈ 242 µg/mL) | 500 µM (≈ 242 µg/mL) | 500 µM (≈ 242 µg/mL) | 500 µM (≈ 242 µg/mL) | 500 µM (≈ 242 µg/mL) | > 500 µM | > 500 µM | inactive | Activity [21]: inactive; Activity [22]: inactive; Activity [35]: inactive; Activity [36]: inactive; MIC95 [37]: 500 µM (≈ 242 µg/mL); MIC95 [38]: 500 µM (≈ 242 µg/mL)
